Experimental data from ChEMBL document CHEMBL1143823, “Addition of a C-terminal cysteine improves the anti-herpes simplex virus activity of a peptide containing the human immunodeficiency virus type 1 TAT protein transduction domain” (Antimicrob Agents Chemother, 2007).
pEC50: −log10 of the molar value. Calls of active or inactive are those of the source. The calls are words filed in the database; no cut-off is given here.

What was measured:
[1] = test system: Human alphaherpesvirus 1; experiment: Antiviral activity against HSV1 in african green monkey Vero cells assessed as resistance to viral infection after 1 hr at 37 degC; assay type: functional, organism-based; settings: Human alphaherpesvirus 1, Vero
Procedure, shortened: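 Vero monolayers exposed to peptide 1 h at 37°C, rinsed three times, infected with hrR3 (MOI 0.01) 1 h at 37°C without peptide. pH 3 citrate inactivates extracellular virus; lysate β-galactosidase (CPR-Gal, 570 nm) read 6 h later. EC50 from dose-response, triplicates per concentration.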

[2] = test system: Human alphaherpesvirus 1; experiment: Inhibition of HSV1 entry in african green monkey Vero cells assessed as beta-galactosidase activity for 1 hr at 37 degC; assay type: functional, organism-based; settings: Human alphaherpesvirus 1, Vero
Procedure, shortened: (§1)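 HSV-1 hrR3 (MOI 0.02–0.03) adsorbed to precooled Vero cells 1 h at 4°C and rinsed. Peptide added at 4°C, shifted to 37°C for 1 h of entry. Peptide rinsed off; pH 3 citrate 60 s. Lysis at 6 h, initial β-galactosidase rate (CPR-Gal, 570 nm) relative to mock, minus cycloheximide background; triplicates.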

[3] = test system: Human alphaherpesvirus 1; experiment: Antiviral activity against HSV1 in african green monkey Vero cells assessed as viral inactivation after 1 hr at 37 degC; assay type: functional, organism-based; settings: Human alphaherpesvirus 1, Vero
Procedure, shortened: (§2)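 hrR3 virions (1×10^6–6×10^6 PFU/ml) in serum-free DMEM incubated with peptide 1 h at 37°C. Free peptide removed by 1,000-fold dilution or by pelleting at 14,000 × g. Infectivity then titrated on Vero cells in triplicate by lysate β-galactosidase or X-Gal staining. EC50 from dose-response curves.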

[4] = test system: Vero; experiment: Cytotoxicity against african green monkey Vero cells by trypan blue exclusion assay; assay type: cell-based; settings: chlorocebus sabaeus
Procedure, shortened: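 Viability by trypan blue exclusion in Vero cells after peptide exposure.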

[5] = test system: Human alphaherpesvirus 1; experiment: Inhibition of HSV1 entry in african green monkey Vero cells assessed as beta-galactosidase activity relative to control […]; assay type: functional, organism-based; settings: Human alphaherpesvirus 1, Vero; procedure, shortened: as §1
[6] = test system: Human alphaherpesvirus 1; experiment: Inhibition of HSV1 attachment in african green monkey Vero cells at 100 uM at 37 degC; assay type: functional; settings: Human alphaherpesvirus 1, Vero
[7] = test system: Human alphaherpesvirus 1; experiment: Inhibition of HSV1 hrR3S syncytium formation in african green monkey Vero cells assessed as reduction of beta-galactosidase activity at 100 uM; assay type: functional; design: scale not given: the % may be the effect or the level left
Procedure, shortened: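 Confluent Vero (2.0 × 10^5 cells/well) infected with syncytial hrR3S (MOI 0.02 to 0.05) 1 to 2 h at 37°C, rinsed, then held up to 24 h at 37°C in carbonate-buffered serum DMEM with neutralizing anti-HSV-1 antibody (50-fold dilution) ± peptide. Fusion read as initial β-galactosidase rate in NP-40 lysates with CPR-Gal at 570 nm.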

[8] = test system: Human alphaherpesvirus 2; experiment: Antiviral activity against HSV2 333 assessed by plaque reduction assay; assay type: functional, organism-based
Procedure, shortened: (§3)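 Plaque reduction on Vero monolayers with HSV-2 strain 333, 150 PFU/well adsorbed 1 h at 4°C. Peptide added at 4°C, shift to 37°C 10 min later; alternatively cells pretreated 1 h at 4°C with peptide and rinsed before virus. Extracellular virus inactivated; 2% methylcellulose overlay for 2.5 days; crystal violet plaque counts.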

[9] = test system: Human alphaherpesvirus 2; experiment: Antiviral activity against HSV2 333 assessed as resistance against viral infection; assay type: functional, organism-based
[10] = test system: Human alphaherpesvirus 1; experiment: Inactivation of HSV1 in african green monkey Vero cells assessed as beta-galactosidase activity upto 200 uM at 37 degC; assay type: functional, organism-based; procedure, shortened: as §2
[11] = test system: Human alphaherpesvirus 1; experiment: Antiviral activity against HSV1 assessed as Inhibition of VP16 nuclear translocation in african green monkey Vero cells at 50 uM after 1 hr at 4 degC; assay type: functional; design: scale not given: the % may be the effect or the level left
Procedure, shortened: (§4)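 Vero cells on poly-L-lysine coverslips; HSV-1 adsorbed 80 min at 4°C (MOI 10). Peptide at 50 μM present for the last 20 min of adsorption and through the 1 h 37°C entry period, or virus pretreated with 300 μM for 1 h at 37°C and then diluted. Cells fixed, anti-VP16 immunofluorescence, 50 cells per group scored for nuclear VP16.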

[12] = test system: Human alphaherpesvirus 1; experiment: Antiviral activity against HSV1 assessed as Inhibition of VP16 nuclear translocation in african green monkey Vero cells at 300 uM after 1 hr at 37 degC; assay type: functional; design: scale not given: the % may be the effect or the level left; procedure, shortened: as §4
[13] = test system: Human alphaherpesvirus 1; experiment: Inhibition of HSV1 entry in african green monkey Vero cells assessed as beta-galactosidase activity at 30 uM at 33 degC after 40 mins; assay type: functional, organism-based
Procedure, shortened: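 Vero cells on strip-well plates with hrR3 adsorbed 1 h at 4°C; entry started by floating the plate at 33°C. Peptide added just before the shift or 35 min after, returning to 33°C at 40 min. At set times, external virus inactivated with pH 3 citrate. Lysed 6 h later; β-galactosidase initial rate read against mock-treated controls, triplicate.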

[14] = test system: Human alphaherpesvirus 2; experiment: Antiviral activity against HSV2 333 pretreated for 1 hr before viral infection at 4 degC by plaque reduction assay; assay type: functional, organism-based; procedure, shortened: as §3
[15] = test system: Human alphaherpesvirus 1; experiment: Antiviral activity against HSV1 hrR3S infected african green monkey Vero cells assessed as inhibition of viral cell-cell spread at 100 uM; assay type: functional, organism-based
Procedure, shortened: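 Vero cells infected with syncytial hrR3S (MOI 0.02–0.05) for 1–2 h at 37°C, then held up to 24 h at 37°C with 50-fold diluted neutralizing anti-HSV-1 antibody ± peptide. Syncytia viewed by X-Gal staining; fusion quantified as initial rate of lysate β-galactosidase.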

| Compound | pEC50 [1] | pEC50 [2] | pEC50 [3] | Activity [4] | other results |
| --- | --- | --- | --- | --- | --- |
| N=C(N)NCCC[C@H](NC(=O)[C@H](CCCNC(=N)N)NC(=O)[C@H](CCCNC(=N)N)NC(=O)[C@H](CCC(N)=O)NC(=O)[C@H](CCCNC(=N)N)NC(=O)[C@H](CCCNC(=N)N)NC(=O)[C@H](CCCCN)NC(=O)[C@H](CCCCN)NC(=O)[C@H](CCCNC(=N)N)NC(=O)CN)C(N)=O | < 2.92 | 6.00 | < 2.92 | Non-toxic | pEC50 [5]: 6.52 |
| N=C(N)NCCC[C@@H](NC(=O)CNC(=O)CCCCCNC(=O)CCCC[C@@H]1SC[C@@H]2NC(=O)N[C@@H]21)C(=O)N[C@H](CCCCN)C(=O)N[C@H](CCCCN)C(=O)N[C@H](CCCNC(=N)N)C(=O)N[C@H](CCCNC(=N)N)C(=O)N[C@H](CCC(N)=O)C(=O)N[C@H](CCCNC(=N)N)C(=O)N[C@H](CCCNC(=N)N)C(=O)N[C@H](CCCNC(=N)N)C(=O)N[C@H](CS)C(=O)O |  | 5.68 |  | Non-toxic | inhibition at 100 µM [6]: 25%; Activity [7]: 93% |
| CCCC[C@H](NC(=O)[C@H](CCCC)NC(=O)[C@H](CCC(N)=O)NC(=O)[C@H](CCCNC(=N)N)NC(=O)[C@H](CCCNC(=N)N)NC(=O)[C@H](CCCCN)NC(=O)[C@H](CCCCN)NC(=O)[C@H](CCCNC(=N)N)NC(=O)CNC(=O)CCCCCNC(=O)CCCC[C@@H]1SC[C@@H]2NC(=O)N[C@@H]21)C(=O)N[C@@H](CCCNC(=N)N)C(=O)N[C@@H](CS)C(=O)O |  | 4.43 |  | Non-toxic |  |
| N=C(N)NCCC[C@H](NC(=O)CN)C(=O)N[C@@H](CCCCN)C(=O)N[C@@H](CCCCN)C(=O)N[C@@H](CCCNC(=N)N)C(=O)N[C@@H](CCCNC(=N)N)C(=O)N[C@@H](CCC(N)=O)C(=O)N[C@@H](CCCNC(=N)N)C(=O)N[C@@H](CCCNC(=N)N)C(=O)N[C@@H](CCCNC(=N)N)C(=O)N[C@@H](CS)C(N)=O | 5.41 | 6.05 | 3.41 | Non-toxic |  |
| N=C(N)NCCC[C@@H](NC(=O)CN)C(=O)N[C@H](CCCCN)C(=O)N[C@H](CCCCN)C(=O)N[C@H](CCCNC(=N)N)C(=O)N[C@H](CCCNC(=N)N)C(=O)N[C@H](CCC(N)=O)C(=O)N[C@H](CCCNC(=N)N)C(=O)N[C@H](CCCNC(=N)N)C(=O)N[C@H](CCCNC(=N)N)C(=O)N[C@H](CS)C(N)=O | 5.96 | 6.05 | 3.70 | Non-toxic | pEC50 [8]: 5.60; pEC50 [5]: 6.52; pEC50 [9]: 4.09 |
| N=C(N)NCCC[C@@H](NC(=O)CN)C(=O)N[C@H](CCCCN)C(=O)N[C@H](CCCCN)C(=O)N[C@H](CCCNC(=N)N)C(=O)N[C@H](CCCNC(=N)N)C(=O)N[C@H](CCC(N)=O)C(=O)N[C@H](CCCNC(=N)N)C(=O)N[C@H](CCCNC(=N)N)C(=O)N[C@H](CCCNC(=N)N)C(=O)N[C@H](CSSC[C@@H](NC(=O)[C@@H](CCCNC(=N)N)NC(=O)[C@@H](CCCNC(=N)N)NC(=O)[C@@H](CCCNC(=N)N)NC(=O)[C@@H](CCC(N)=O)NC(=O)[C@@H](CCCNC(=N)N)NC(=O)[C@@H](CCCNC(=N)N)NC(=O)[C@@H](CCCCN)NC(=O)[C@@H](CCCCN)NC(=O)[C@@H](CCCNC(=N)N)NC(=O)CN)C(N)=O)C(N)=O | 6.40 | 6.22 | 4.47 | Non-toxic |  |
| N=C(N)NCCC[C@H](NC(=O)CN)C(=O)N[C@@H](CCCCN)C(=O)N[C@@H](CCCCN)C(=O)N[C@@H](CCCNC(=N)N)C(=O)N[C@@H](CCCNC(=N)N)C(=O)N[C@@H](CCC(N)=O)C(=O)N[C@@H](CCCNC(=N)N)C(=O)N[C@@H](CCCNC(=N)N)C(=O)N[C@@H](CCCNC(=N)N)C(=O)N[C@@H](CS)C(=O)O | 5.48 | 5.51 | 4.02 | Non-toxic | Activity [10]: Active; Activity [11]: 6%; Activity [12]: 2.5% |
| CCCC[C@H](NC(=O)[C@H](CCCNC(=N)N)NC(=O)CN)C(=O)N[C@@H](CCCC)C(=O)N[C@@H](CCCNC(=N)N)C(=O)N[C@@H](CCCNC(=N)N)C(=O)N[C@@H](CCC(N)=O)C(=O)N[C@@H](CCCNC(=N)N)C(=O)N[C@@H](CCCNC(=N)N)C(=O)N[C@@H](CCCNC(=N)N)C(=O)N[C@@H](CS)C(N)=O | 4.04 | 5.02 | 3.94 | Non-toxic | Activity [13]: Active |
| CCCC[C@H](NC(=O)[C@H](CCCC)NC(=O)[C@H](CCC(N)=O)NC(=O)[C@H](CCCNC(=N)N)NC(=O)[C@H](CCCNC(=N)N)NC(=O)[C@H](CCCCN)NC(=O)[C@H](CCCCN)NC(=O)[C@H](CCCNC(=N)N)NC(=O)CN)C(=O)N[C@@H](CCCNC(=N)N)C(=O)N[C@@H](CS)C(=O)O | 3.64 | 4.32 | 3.05 | Non-toxic |  |
| N=C(N)NCCC[C@@H](NC(=O)CN)C(=O)N[C@H](CCCCN)C(=O)N[C@H](CCCCN)C(=O)N[C@H](CCCNC(=N)N)C(=O)N[C@H](CCCNC(=N)N)C(=O)N[C@H](CCC(N)=O)C(=O)N[C@H](CCCNC(=N)N)C(=O)N[C@H](CCCNC(=N)N)C(=O)N[C@H](CCCNC(=N)N)C(=O)N[C@H](CS)C(=O)O | 5.27 | 5.60 | 3.82 | Non-toxic | pEC50 [8]: 5.89; pEC50 [14]: 5.11; Activity [15]: Active |
| N=C(N)NCCC[C@@H](NC(=O)CN)C(=O)N[C@H](CCCCN)C(=O)N[C@H](CCCCN)C(=O)N[C@H](CCCNC(=N)N)C(=O)N[C@H](CCCNC(=N)N)C(=O)N[C@H](CCC(N)=O)C(=O)N[C@H](CCCNC(=N)N)C(=O)N[C@H](CCCNC(=N)N)C(=O)N[C@H](CCCNC(=N)N)C(=O)N1CCC[C@@H]1C(N)=O | < 2.92 | 6.15 | 2.98 | Non-toxic | pEC50 [5]: 6.52 |
| N=C(N)NCCC[C@H](NC(=O)CNC(=O)CCCCCNC(=O)CCCC[C@@H]1SC[C@@H]2NC(=O)N[C@@H]21)C(=O)N[C@@H](CCCCN)C(=O)N[C@@H](CCCCN)C(=O)N[C@@H](CCCNC(=N)N)C(=O)N[C@@H](CCCNC(=N)N)C(=O)N[C@@H](CCC(N)=O)C(=O)N[C@@H](CCCNC(=N)N)C(=O)N[C@@H](CCCNC(=N)N)C(=O)N[C@@H](CCCNC(=N)N)C(=O)N[C@@H](CS)C(N)=O |  | 5.24 |  | Non-toxic |  |
